Key:
Type in all cases: biochemical
[1] = molecular target: T1, sickle hemoglobin (HbS) (Homo sapiens, UniProt P68871+P69905, P68871:E7V); assay: NMR binding
Outline: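 HbS labelled at cysteine thiols with rhodamine red (donor) or Cy5 (acceptor) after TCEP reduction; free dye dialysed away. Donor and acceptor HbS mixed 1:5 at 25 μM. Incubated 2 h at room temperature with test compound at seven concentrations (0.1–1000 μM) or DMSO. Vacuum argon degassed 10 min to deoxygenate. Donor fluorescence lifetime read; FRET efficiency E = 1 − τDA/τD.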

[2] = molecular target: T1, sickle hemoglobin (HbS); assay: FLT-FRET dose response and DLS
[3] = molecular target: T1, sickle hemoglobin (HbS); assay: DLS oligomer size and FLT-FRET with purified deoxy-HbS

Question: How did the IC50 [1] turn out when `CN1C(=O)CCS(=O)(=O)C1c1ccc(Cl)cc1` (stereo not drawn) [chlormezanone] was run?
Answer: > 100 µM

Question: For `COc1ccc(-c2ccc(=N)n(CCCC(=O)O)n2)cc1` [gabazine], which “FLT-FRET dose response and DLS (100 μM) with purified deoxy-HbS” value [2] is on record?
Answer: all three compounds significantly decreased the oligomer size relative to control (and to the same extent as voxelotor)

Question: With `CC(C)n1nccc1-c1ncccc1COc1cccc(O)c1C=O` [voxelotor] as the compound, how does the “DLS oligomer size and FLT-FRET with purified deoxy-HbS” value [3] read?
Answer: voxelotor (a compound that increases hemoglobin oxygen binding affinity), which dramatically reduced the mean oligomer size (Figure 1A)

Reference: paper PMC9472799 (Biomacromolecules, 2022)
